Assay outcomes (PubChem)
The list is not random: actives were taken first. Their share in the collection is about 4%.
OX1R antag-1 = OX1R (HCRTR1) antagonists, primary screen, fluorescence, CHO/OX1R cells, Fluo-8 calcium, orexin A; inhibition, % at 5 µM; hit rate 0.43% among 330,000; Orexin/Hypocretin receptor type 1 (Homo sapiens), O43613; Fluo-8 calcium fluorescence;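 active = inhibition above its plate's threshold, mean inhibition of all tested compounds on the plate plus 3 SD, cut at about 37% in these data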
Target sequence (O43613 whole entry, looked up): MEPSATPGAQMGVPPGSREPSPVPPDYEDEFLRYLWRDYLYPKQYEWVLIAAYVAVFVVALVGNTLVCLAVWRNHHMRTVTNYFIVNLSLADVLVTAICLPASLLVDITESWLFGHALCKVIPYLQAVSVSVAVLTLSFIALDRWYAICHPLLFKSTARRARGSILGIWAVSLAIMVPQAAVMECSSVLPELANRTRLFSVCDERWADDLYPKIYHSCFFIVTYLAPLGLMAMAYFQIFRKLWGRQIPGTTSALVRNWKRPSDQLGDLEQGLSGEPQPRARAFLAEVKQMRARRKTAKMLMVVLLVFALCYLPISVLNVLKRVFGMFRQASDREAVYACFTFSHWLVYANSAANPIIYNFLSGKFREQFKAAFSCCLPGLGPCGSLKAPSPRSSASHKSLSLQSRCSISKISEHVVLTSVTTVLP
TAAR1 antagonist = human TAAR1 antagonists, primary screen, Fluo-8 calcium fluorescence, CHO RD-HGA16 cells; Trace amine-associated receptor 1 (Homo sapiens), Q96RJ0; antagonist; inhibition, % at 3 µM; hit rate 1.5% among 360,000; AID 624466, 2012;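 active = inhibition above a per-plate cutoff, the mean inhibition of test compounds on that plate plus 3 SD, cut at about 49% in these data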
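System: CHO RD-HGA16 cells bearing hTAAR1. Reagent: EC80 β-phenethylamine stimulus. Schedule: seeding 17-24 h prior, 75-min 37 °C, 30-min RT dye loading. Signal: Fluo-8 intracellular calcium dye fluorescence, real-time kinetic reads. Read-out: % inhibition from peak post-agonist over basal fluorescence ratio. Benchmarks: vehicle wells and EC80 agonist wells. Replicates: n of 1.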
OX1R antag-2 = antagonists of human orexin 1 receptor (OX1R). OX1R-expressing cells, FRET antagonist read-out. hit rate 1.8% among 330,000. inhibition, % at 6.6 µM. Orexin/Hypocretin receptor type 1 (Homo sapiens), O43613; in the data active = inhibition mostly above about 38%, no sharp cut-off; inactive = mostly below about 40%
TAAR1 ag = human TAAR1 agonists, primary screen, Fluo-8 calcium fluorescence, CHO RD-HGA16 cells; Trace amine-associated receptor 1 (Homo sapiens), Q96RJ0; vehicle wells 0%, saturating PEA agonist 100%; activation, % at 3 µM; hit rate 0.99% among 360,000; AID 624467, 2012;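 active = activation above the mean activation of all test compounds in the run plus 3 SD, cut at about 38% in these data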
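System: CHO RD-HGA16 cells carrying human TAAR1 plus Gα16; Incubation: 17-24 h seeding, 75 min 37 °C dye, 30 min RT; Measured by: Fluo-8 fluorescence, 5 s baseline then 140 s kinetic read; Control set: DMSO and PEA EC100; Replication: single well for each compound.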
CHO parental Ca = ATP-evoked calcium signal inhibitors, parental CHO, primary screen, counter-screen for OX1R antagonist project, cell-based, fluorescence, Fluo-8 calcium dye; parental CHO-K1, ATP-induced calcium, Fluo-8 fluorescence; inhibition, % at 5.6 µM; hit rate 0.63% among 330,000; AID 463079, 2010;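 active = inhibition above that plate's mean sample inhibition plus 3 SD, cut at about 26% in these data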
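Material: Parental CHO cells | Reagent: ATP | Compound dosing: Single nominal dose of 5.6 µM per compound | Detection: Intracellular calcium via Fluo-8 no-wash fluorescent dye | Read-out: % inhibition of ATP-induced calcium mobilization | Benchmarks: Low control ATP plus DMSO, high control DMSO only | Replicates: Singlicate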
A number is an active result; – = inactive; · = no result given.

SMILES	OX1R antag-1	TAAR1 antagonist	OX1R antag-2	TAAR1 ag	CHO parental Ca
O=C(NCc1ccco1)C(Cc1ccccc1)NS(=O)(=O)c1cccc2nsnc12 (stereo not given)	–	–	51	–	–
CC(C)C(NS(=O)(=O)c1cccc2nsnc12)C(=O)NC1CCCCC1 (stereo not given)	–	–	75	–	–
O=C1[C@@H]2C(Cc3ccc(O)cc3)NC3(C(=O)Nc4ccc(F)cc43)[C@@H]2C(=O)N1c1ccccc1 (stereo not given in full)	–	–	–	–	–
CN1CCC(=NNC(=O)c2cn(-c3ccccc3)nc2-c2ccccc2)CC1	–	–	–	–	–
O=C1N/C(=N\S(=O)(=O)c2ccccc2)S/C1=C\c1cc([N+](=O)[O-])ccc1O	58.9	53.6	–	–	45.9
Cc1ccc2cc(CN(CC(C)C)S(=O)(=O)c3cccc4nonc34)c(=O)[nH]c2c1	–	–	–	–	–
CCOC(=O)N1CCN(C(=O)C[C@H]2C[C@@]3(C(=O)OC)C(=C[C@H](C(C)(C)C)O[C@@H]3C)N(Cc3ccc4c(c3)OCO4)C2=O)CC1	·	–	·	–	·
COC(=O)N[C@@H]1C[C@H]2[C@@H]3CC[C@H]4C[C@@H](OC)CC[C@]4(C)[C@H]3CC[C@@]12C	–	–	–	–	–
CCn1cc(/C=C/c2cc[n+](C)cc2)c2ccccc21	–	–	45	–	–
CCN(CC)S(=O)(=O)c1cccc(C(=O)N/N=C/c2ccc([N+](=O)[O-])o2)c1	–	–	73	–	–
Nc1nonc1-n1nnc(C(=O)N/N=C/c2ccncc2)c1-c1cccs1	–	–	–	–	–
O=C(Nc1ccc(SC(F)F)cc1)c1ccc2nccnc2c1	86	–	52	–	52
CC(=O)Nc1ccc2nc3c(=O)n(C)c(=O)n(C)c3nc2c1	–	–	60.0	–	–
O=C(C1CCCN(S(=O)(=O)c2cccc3nsnc23)C1)N1CCCCCC1 (stereo not given)	–	–	–	–	–
CC(C)[C@H](NS(=O)(=O)c1ccccc1F)C(=O)NC1CCCCC1	–	–	39	–	–
O=C(Nc1ccc(N2CCN(C(=O)c3ccccc3F)CC2)cc1)c1cncc(Br)c1	–	52	–	–	–
O=C(N/N=C/c1c(O)ccc2ccccc12)c1cccnc1	–	–	–	–	–
Cc1scc(C(=O)N/N=C/c2ccc([N+](=O)[O-])o2)c1C	–	–	51	–	–
C#CCOc1ccccc1C(=O)NNc1ccc([N+](=O)[O-])cc1[N+](=O)[O-]	·	–	·	–	·
CCOC(=O)C1CCCN(C(=O)c2ccc(-c3ccc([N+](=O)[O-])cc3)o2)C1 (stereo not given)	–	–	–	49	–
CC(=O)c1cccc(NS(=O)(=O)c2ccc(-c3cnc(C4CC4)o3)cc2)c1	–	–	–	–	50
O=C1Nc2ccccc2-n2nnnc2C1N1CCN(c2ccc(C(F)(F)F)cn2)CC1 (stereo not given)	·	–	·	–	·
COc1cccc(C(=O)N[C@@H](CC(C)C)C(=O)N2CCC[C@H]2C(=O)NCc2ccccc2)c1	·	–	·	–	·
COCCN(CCOC)S(=O)(=O)c1ccc(C(=O)NCCCN2CCOCC2)cc1	–	–	–	–	56
O=C(NCc1ccc2c(c1)OCO2)OCc1ccccc1	·	–	·	–	·
SMILES	OX1R antag-1	TAAR1 antagonist	OX1R antag-2	TAAR1 ag	CHO parental Ca
CC(C)C[C@@H]1COc2cccc(NCCO)c2S(=O)(=O)N1	·	–	·	–	·
CC(C)C[C@H](NC(=O)c1[nH]cnc1C(=O)Nc1ccc(CNC(=O)OC(C)(C)C)cc1)C(=O)OCc1ccccc1	–	53	–	–	–
CCc1ccc(-c2cnc3nc[nH]c(=O)c3n2)cc1	–	–	43	–	–
C#CCOC(=O)CCCNc1ccc([N+](=O)[O-])cc1[N+](=O)[O-]	–	–	46	–	–
O=C(C1=C[C@H](c2ccc(C(F)(F)F)cc2)C[C@H](OCc2ccc(CO)cc2)O1)N1CCN(Cc2ccc3c(c2)OCO3)CC1	–	–	–	–	–
COc1cc(NC(=O)c2cc3c(C)nc4ccccc4c3o2)cc(OC)c1OC	–	–	–	–	–
Cc1[nH]n(-c2ccccc2)c(=O)c1N=Nc1nccs1	–	–	–	42	–
CCN(c1ccccc1)S(=O)(=O)c1ccc(C(=O)NCCCN2CCOCC2)cc1	–	–	–	–	–
CCOC(=O)C1=C(COC(=O)/C=C/c2ccc(Cl)cc2)NC(=O)NC1C (stereo not given)	–	–	–	–	–
COc1ccc(CN2C(=O)C(CC(=O)NCCc3ccccn3)CC(C(=O)N(C(C)C)C(C)C)=C2C)cc1 (stereo not given)	·	–	·	–	·
